Test results from the EternaBench riboswitch data.

Test system: MS2 coat protein
Assay: apparent Kd, MS2 coat protein; higher = weaker binding; RNA-MaP array; FMN 200 µM where present
Outline: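 Designs were transcribed by stalled E. coli RNA polymerase on Illumina sequencing-chip clusters. They were titrated with SNAP-549-labelled MS2 coat protein from 0.7 or 1.5 nM, doubling to 3 µM, in 100 mM Tris-HCl pH 7.5, 80 mM KCl, 4 mM MgCl2, BSA, DTT, yeast tRNA and Tween-20, without and then with constant ligand. The apparent Kd is the median of filtered per-cluster fits after normalisation of green signal to red-channel RNA signal and control-cluster median Fmax.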

[1] = designed as: OFF switch for flavin mononucleotide, no ligand
[2] = ligand present: flavin mononucleotide, designed as: OFF switch for flavin mononucleotide
[3] = designed as: ON switch for flavin mononucleotide, no ligand
[4] = ligand present: flavin mononucleotide, designed as: ON switch for flavin mononucleotide

Row | Sequence | apparent Kd [1] [µM] | apparent Kd [2] [µM] | apparent Kd [3] [µM] | apparent Kd [4] [µM]
1 | GCCUUAUCCGUCAGGAUAUACAUUUUUUAGUUGUUGUAGAAGGGACAUGAGGAUCACCCAUGUACAUUACAUUG | 0.0211 | 0.0218 |  | 
2 | UACGAGUCAGGAUAUUGGGCAAUAGCAUUACGGAACGAUCACAAGAAGGGACAUGAGGAUCACCCAUGUUAUAU | 0.0238 | 0.0217 |  | 
3 | AAAUAAAGCAGUGUAUUAAGAUAACAUGAGGAUCACCCAUGUAGAAGGCUCGAGCAAAAUGCUCGAGAGGAUAUACAACACUGC | 0.00504 | 0.00955 |  | 
4 | AACAAACAUGAGGAUCACCCAUGUCAGGAUAUGGCGGCUAGUGUGCCACCGUACACUACCAGAAGGGACUGGGU | 0.212 | 0.151 |  | 
5 | UGCUGGUGACAGCAUCCAUCAAAACAUGAGGAUCACCCAUGUAGAAGGCUGUACGGUUACCGUACAGAGGAUAUACAAUGAUGU | 0.0132 | 0.0236 |  | 
6 | AAUUACAUGUAGAAGGUACUAACAUAAGUGUUGUAAGGAUAUACCAAUUUAUUAGUUUUAAAGAUACAUGAGGAUCACCCAUGU |  |  | 0.0125 | 0.00822
7 | CGCACUUAUAGAGGAUAUGUUGUACAUGAGGAUCACCCAUGUGUUUUUGUAUCAAUAUUAGUGAAACAGAAGGCUAUUUGUGCG | 0.00576 | 0.00496 |  | 
8 | UGCGUGUUAGGAUAUGCCAGCGCUACCUAAGGUAGGCUGUGGUAGAAGGAACAUGAGGAUCACCCAUGUAGGAG | 0.111 | 0.483 |  | 
9 | AGACUGAAGCAAGGAUAUUGUAAGGUUAUCGUACAAGAAGGUGCUGUUUAUGUCUCUUAACAUGAGGAUCACCCAUGUUUUGAA |  |  | 0.0184 | 0.0181
10 | GGAGCAUAUGUCAGGAUAUCGUGGUCGAUAGAUCACGAGAAGGGACAUGAGGAUCACCCAUGUCAGUCCGCUCC | 0.0143 | 0.0207 |  | 
11 | AGAUACUACGAGAAGGACAUGAGGAUCACCCAUGUAACCUGUAUCAGGAAUGUAGGAUAUCGUAGUAUCAGGAUCGUGAGAUCA | 0.00679 | 0.00782 |  | 
12 | GUGCCUUGGGAGAAGGCAGUAUGCAAAGCAUUCUGAGGAUAUCCAUACCGGAAACGGACAUGAGGAUCACCCAUGUGGCACAAA |  |  | 0.0185 | 0.00752
13 | GCGUGUCAUGUAGGAUAUGACACAGGAAACUGGUCAGAAGGACAUGAGGAUCACCCAUGUAAAAUGUUCAAGAAUAACACAUGC | 0.0506 | 0.185 |  | 
14 | UGCAUGUAGGAGAAGGAGGACUUCAUGAGGAUCACCCAUGUGUUAGGACUUAGGAUAUUUGACGACAUGAGGAUCACCCAUGUG |  |  | 0.0801 | 0.0719
15 | GCUCUUGUCAAGAAGGGCUCGCGGUACGCUGCAGCAGGAUAUUGACAUGAGGAUCACCCAUGUCGACCGGAACAUCUUUGAGGG | 0.0133 | 0.134 |  | 
16 | GGUUGACAAAGUCAACCUAAACGAACAUGAGGAUCACCCAUGUAGGAUAUGCUACUCAAAGAGUAGCAGAAGGACAUGUGCCUU | 0.0376 | 0.273 |  | 
17 | ACAAAUUAGUGAGGAUAUGCUUAAUUUAUAACUGCAGAAGGCACAUACCUCAAGACAUGAGGAUCACCCAUGUGGAAUAUAGAU | 0.0255 | 0.0628 |  | 
18 | AAUAACAGAGGAUAUACUAUUUUAUGUGUUUGUUAUUUUAAACAUGAGGAUCACCCAUGUAGAAGGCUGAAUGA | 0.0264 | 0.0264 |  | 
19 | UAUUAGCUAGGAUAUACAUGAGGAUCACCCAUGUCACGGGUCCACUCGUCCUAUGCGUGUAGAAGGAGCGACCC | 0.0206 | 0.0224 |  | 
20 | UUUUUUCCUCAUGUACAUGAGGAACAUGAGGAUCACCCAUGUAGAAGGAUUUCCCUUAAAUUAAGAUAGGAUAUACAUAUUUUU | 0.0882 | 0.0616 |  | 
21 | UGUGGGAGUCAGAAGGAGUAUUCUACAUGAGGAUCACCCAUGUCUGGUACUAGGAUAUGGGUCUGGACGGACUAAGGUCCCGUA |  |  | 0.753 | 0.196

Row | Sequence | apparent Kd [1] [µM] | apparent Kd [2] [µM] | apparent Kd [3] [µM] | apparent Kd [4] [µM]
22 | UUGGACGACGUAGGAUAUGUAGGAUAUUCCUACAUGAGGAUCACCCAUGUUGACAUGGAAGAAGGACAGAAGGACGAUGUCCAU |  |  | 0.261 | 0.00557
23 | GCGUUGUACGAGAAGGCCAAUACAUGAGGAUCACCCAUGUAAAGUUGUAAUGGAGGAUAUCGAACACAUUCAAUAAUGCAACGC | 0.00829 | 0.00566 |  | 
24 | GCAGGAUAAGUCAGGAUAUACCUAUGGAUACAUAGGUAGAAGGGACAUGAGGAUCACCCAUGUGACUCGCCUGC | 0.0295 | 0.1 |  | 
25 | UGAGUCUGCUGAGGAUAUUGCUCGUGCGUACAUGAGGAUCACCCAUGUGUCUUGAUCCUCUUCUGCAAGAAGGCAGCUCUCUCU | 0.775 | 0.444 |  | 
26 | UGGUACUAGGGAGGAUAUGGGAAGAUACAUGAGGAUCACCCAUGUUUAAGAAUGCCGAGAGGCAUCUAGAAGGCCCUAGUACCU |  |  | 0.877 | 0.115
27 | UUGGUAUUUGUAGGAUAUCUGUCGCCACCGUGUGGAGAAGGACGAACAUGAGGAUCACCCAUGUAUCAUGGUGUGGGCUUUCCU | 0.104 | 0.0997 |  | 
28 | GAGUUUACGUUUGACACUUAGCGAGAGGAUAUGGAAAACAAGACAUGAGGAUCACCCAUGUACUAUCAGAAGGCUCGAGUACGA |  |  | 0.00892 | 0.00569
29 | AUCCAGGUAACAUGAGGAUCACCCAUGUUCCUUCGCUCUGGCAAGGAUAUGAAGGGAUUGUCCCAUCAGAAGGUGCAUGGGUGC |  |  | 0.023 | 0.0199
30 | GCCAUCACAUGAGGAUAUGCUCCCGUUUCGGGAGCAGAAGGCGUGUCAUAAGACAUGAGGAUCACCCAUGUAGUUAAGAUGGCA |  |  | 0.399 | 0.0127
31 | UAGCAUUGCCUUUGGUAGUGCUUUACAUGAGGAUCACCCAUGUAGGAUAUGGUAGGCUUUGCUUACCAGAAGGACAUGAUAAUU | 0.0529 | 0.166 |  | 
32 | CAUCCGGCAGGAUAUACAUGAGGAUCACCCAUGUCAGAAAGCAAAUUGUGCGACUCAGGUAGAAGGGUUGGACU | 0.0289 | 0.0342 |  | 
33 | GUGCCUUAUGAGAAGGCGAUCAUGAAACAUGAUCGAGGAUAUCAUGAAAACAUGAGGAUCACCCAUGUAUGGGUAUUAUGGUAC |  |  | 0.107 | 0.0278
34 | UAAAAGACUAGCUGGUAUCUCCACAUGAGGAUCACCCAUGUCUAGGAUAUGAGCAGCAAAGCUGCUUAGAAGGAGACGCUAGUC | 0.00767 | 0.00883 |  | 
35 | CUGACGAUGUAAGGAUAUGCUGAGGAUAACUCAGCAGAAGGUACAUGAGGAUCACCCAUGUAAUAAGAUCAAUAAUAACGUCAG | 0.0153 | 0.0321 |  | 
36 | GGUGUGAGGCAGGAUAUGCUAUAUGUUCGUAAUGCAGAAGGGUCUACAUGAGGAUCACCCAUGUGUGCGGUUGA | 0.172 | 0.413 |  | 
37 | GGAGCACACAUUAACAUGAGGAUCACCCAUGUCAAAAGACAUGAGGAUAUGGAUCCGAAAAGGAUCCAGAAGGCAUCGUGCUCC |  |  | 0.413 | 0.0247
38 | UGAUCUUGAGUCAGGAUAUGCUGGUUUUUUUUUUAGCAGAAGGGACAUGAGGAUCACCCAUGUUCUCACUUUUU | 0.0161 | 0.0202 |  | 
39 | UAUAUUUAUGUAGGAUAUGGUAUAUAAAAUAUACCAGAAGGACAUGAGGAUCACCCAUGUAUGAAAUUCCAUAAUAACCGUGUA | 0.0111 | 0.0122 |  | 
40 | GCAGCAAUCUAAAACAUGAGGAUCACCCAUGUCGAGAGAUAUGAGGAUAUGCAUCGGAUGAAGAUGCAGAAGGCAUUGUGCUGC |  |  | 0.00866 | 0.00635
41 | UUAGAAUUGUUAGGAUAUUAAUUAUUUUUUAGUAUGAUCUACAUGAGGAUCACCCAUGUUAAAUAUAAGAAGGAACGUUUUAUU | 0.0518 | 0.052 |  | 
